{
  "source": "ChEMBL document CHEMBL1122504",
  "about": "“Heterocyclic Quinones. 4. A new highly cytotoxic drug: 6,7-bis(1-aziridinyl)-5,8-quinazolinedione” (1983)",
  "key": {"[1]": {"tested_on": "P388", "assay": "Median survival time of P388 lymphocytic leukemia cell line after a dose of 10 mg/kg administered intraperitoneally on Q01Dx05 treatment schedule", "format": "functional, Mus musculus", "conditions": "route intraperitoneal", "how_it_was_run": "(§1)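 P388 leukaemia: DBA/2 mice inoculated with 10^6 cells on day 0; treatment began day 1 at the stated route and schedule. Drug was dissolved in 0.15 M NaCl saline. The read-out was median survival time (MST, days), with toxicity taken as survivors on day 5. T/C% = treated MST/control MST × 100; ≥125% is considered significant.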"}, "[2]": {"tested_on": "P388", "assay": "Number of survivors of P388 lymphocytic leukemia cell line on day 5/ number of treated mice at a dose of 7po injection of 15 mg/kg on Q01Dx07 treatment schedule; 10/10", "format": "functional, Mus musculus"}, "[3]": {"tested_on": "Salmonella typhimurium", "assay": "Mutagenesis test was performed at 40 uM concentration in Salmonella Typhimurium TA 98", "format": "functional, Salmonella enterica subsp. enterica serovar Typhimurium", "how_it_was_run": "(§2)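 Salmonella typhimurium his auxotrophs TA98 and TA100 were tested by liquid suspension without metabolic activation. Overnight Oxoid nutrient broth cultures were subcultured, grown 2 h, then exposed to drug for 5 h. Cells were washed, resuspended to A650 2.50, and plated in top agar (0.6% agar, 0.6% NaCl). His+ revertants per plate were counted after 48 h at 37 °C; values are means of three assays.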"}, "[4]": {"tested_on": "Salmonella typhimurium", "assay": "Mutagenesis test was performed at 0.7 uM concentration in Salmonella Typhimurium TA 98", "format": "functional, Salmonella enterica subsp. enterica serovar Typhimurium", "how_it_was_run": "as §2"}, "[5]": {"tested_on": "P388", "assay": "Number of survivors of P388 lymphocytic leukemia cell line on day 5/ number of treated mice at a dose of 7po injection of 20 mg/kg on Q01Dx07 treatment schedule; 10/10", "format": "functional, Mus musculus"}, "[6]": {"tested_on": "B16", "assay": "Median survival time of […] melanocarcinoma cell line after a dose of 5 mg/kg administered intraperitoneally on Q01Dx01 treatment schedule", "format": "functional, Mus musculus", "conditions": "route intraperitoneal", "how_it_was_run": "(§3)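 B16 melanocarcinoma: C57Bl/6 mice implanted sc with cell suspension on day 0; single ip dose in 0.15 M NaCl saline given on day 1. Median survival time was recorded in days, with toxicity taken as survivors on day 5. T/C% = treated MST/control MST × 100; >125% is considered significant.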"}, "[7]": {"tested_on": "Sarcoma-180", "assay": "Median survival time of sarcoma 180 cell line after a dose of 10 mg/kg administered intraperitoneally on Q01Dx01 treatment schedule", "format": "functional, Mus musculus", "conditions": "route intraperitoneal", "how_it_was_run": "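Sarcoma 180 was inoculated ip in Swiss mice (10^6 cells, day 0), and drug was given ip in 0.15 M NaCl saline. Median survival time was recorded in days; antitumor activity was expressed as treated MST over control MST ×100, significant above 125%.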"}, "[8]": {"tested_on": "Salmonella typhimurium", "assay": "Mutagenesis test was performed at 0.7 uM concentration in Salmonella Typhimurium TA 100", "format": "functional, Salmonella enterica subsp. enterica serovar Typhimurium", "how_it_was_run": "as §2"}, "[9]": {"tested_on": "P388", "assay": "MST of treated animal over control when administered at a dose of 15 mg/kg perorally on Q01Dx07 treatment schedule", "format": "functional, Mus musculus", "conditions": "route oral", "how_it_was_run": "as §1"}, "[10]": {"tested_on": "B16", "assay": "MST of treated animal over control when administered at a dose of 10 mg/kg intraperitoneally on Q01Dx01 treatment schedule in B16 melanocarcinoma cell lines", "format": "functional, Mus musculus", "conditions": "route intraperitoneal", "how_it_was_run": "as §3"}, "[11]": {"tested_on": "P388", "assay": "Number of survivors of P388 lymphocytic leukemia cell line on day 5/ number of treated mice at a dose of 5 ip injection of 5 mg/kg on Q01Dx05 treatment schedule; 10/10", "format": "functional, Mus musculus", "conditions": "route intraperitoneal"}, "[12]": {"tested_on": "Salmonella typhimurium", "assay": "Mutagenesis test was performed at 4 uM concentration in Salmonella Typhimurium TA 100", "format": "functional, Salmonella enterica subsp. enterica serovar Typhimurium", "how_it_was_run": "as §2"}, "[13]": {"tested_on": "P388", "assay": "MST of treated animal over control when administered at a dose of 10 mg/kg intraperitoneally on Q04Dx03 treatment schedule", "format": "functional, Mus musculus", "conditions": "route intraperitoneal", "how_it_was_run": "as §1"}, "[14]": {"tested_on": "L1210", "assay": "Number of survivors of L1210 cell line on day 5/ number of treated mice at a dose of 5ip injection of 10 mg/kg on Q01Dx05 treatment schedule; 10/10", "format": "functional, Mus musculus"}, "[15]": {"tested_on": "P388", "assay": "MST of treated animal over control when administered at a dose of 2.5 mg/kg intraperitoneally on Q01Dx09 treatment schedule", "format": "functional, Mus musculus", "conditions": "route intraperitoneal", "how_it_was_run": "as §1"}, "[16]": {"tested_on": "L1210", "assay": "Number of survivors of L1210 cell line on day 5/ number of treated mice at a dose of 2ip injection of 10 mg/kg on Q01Dx02 treatment schedule; 10/10", "format": "functional, Mus musculus"}, "[17]": {"tested_on": "P388", "assay": "Median survival time of P388 lymphocytic leukemia cell line after a dose of 10 mg/kg administered perorally on Q01Dx07 treatment schedule", "format": "functional, Mus musculus", "conditions": "route oral", "how_it_was_run": "as §1"}, "[18]": {"tested_on": "L1210", "assay": "MST of treated animal over control when administered at a dose of 10 mg/kg intraperitoneally on Q01Dx02 treatment schedule in L1210 cell lines", "format": "functional, Mus musculus", "conditions": "route intraperitoneal", "how_it_was_run": "(§4)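 L1210 leukaemia: DBA/2 mice inoculated ip with 10^5 cells on day 0, with ip drug in 0.15 M NaCl saline on the stated schedule. The read-out was median survival time in days, with toxicity taken as survivors on day 5. T/C% = treated MST/control MST × 100; >125% is considered significant.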"}, "[19]": {"tested_on": "L1210", "assay": "MST of treated animal over control when administered at a dose of 20 mg/kg intraperitoneally on Q01Dx01 treatment schedule in L1210 cell lines", "format": "functional, Mus musculus", "conditions": "route intraperitoneal", "how_it_was_run": "as §4"}, "[20]": {"tested_on": "P388", "assay": "MST of treated animal over control when administered at a dose of 20 mg/kg intraperitoneally on Q01Dx01 treatment schedule", "format": "functional, Mus musculus", "conditions": "route intraperitoneal", "how_it_was_run": "as §1"}, "[21]": {"tested_on": "L1210", "assay": "MST of treated animal over control when administered at a dose of 15 mg/kg intraperitoneally on Q01Dx02 treatment schedule in L1210 cell lines", "format": "functional, Mus musculus", "conditions": "route intraperitoneal", "how_it_was_run": "as §4"}, "[22]": {"tested_on": "P388", "assay": "MST of treated animal over control when administered at a dose of 2.5 mg/kg intravenously on Q01Dx01 treatment schedule", "format": "functional, Mus musculus", "conditions": "route intravenous", "how_it_was_run": "as §1"}, "[23]": {"tested_on": "P388", "assay": "Number of survivors of P388 lymphocytic leukemia cell line on day 5/ number of treated mice at a dose of 9 ip injection of 2.5 mg/kg on Q01Dx09 treatment schedule; 10/10", "format": "functional, Mus musculus", "conditions": "route intraperitoneal"}, "[24]": {"tested_on": "P388", "assay": "Median survival time of P388 lymphocytic leukemia cell line after a dose of 5 mg/kg administered intraperitoneally on Q01Dx09 treatment schedule", "format": "functional, Mus musculus", "conditions": "route intraperitoneal", "how_it_was_run": "as §1"}, "[25]": {"tested_on": "P388", "assay": "Number of survivors of P388 lymphocytic leukemia cell line on day 5/ number of treated mice at a dose of 9 ip injection of 5 mg/kg on Q01Dx09 treatment schedule; 10/10", "format": "functional, Mus musculus", "conditions": "route intraperitoneal"}, "[26]": {"tested_on": "P388", "assay": "Median survival time of P388 lymphocytic leukemia cell line after a dose of 10 mg/kg administered intraperitoneally on Q04Dx03 treatment schedule", "format": "functional, Mus musculus", "conditions": "route intraperitoneal", "how_it_was_run": "as §1"}, "[27]": {"tested_on": "P388", "assay": "Median survival time of P388 lymphocytic leukemia cell line after a dose of 15 mg/kg administered perorally on Q01Dx07 treatment schedule", "format": "functional, Mus musculus", "conditions": "route oral", "how_it_was_run": "as §1"}, "[28]": {"tested_on": "P388", "assay": "MST of treated animal over control when administered at a dose of 10 mg/kg intraperitoneally on Q01Dx01 treatment schedule", "format": "functional, Mus musculus", "conditions": "route intraperitoneal", "how_it_was_run": "as §1"}, "[29]": {"tested_on": "Sarcoma-180", "assay": "MST of treated animal over control when administered at a dose of 10 mg/kg intraperitoneally on Q01Dx01 treatment schedule in sarcoma 180 cell lines", "format": "functional, Mus musculus", "conditions": "route intraperitoneal", "how_it_was_run": "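Sarcoma 180: Swiss mice inoculated ip with 10^6 cells on day 0, with single ip injection of drug in 0.15 M NaCl saline. Median survival time was recorded in days, with toxicity taken as survivors on day 5. T/C% = treated MST/control MST × 100; >125% is considered significant.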"}, "[30]": {"tested_on": "Salmonella typhimurium", "assay": "Mutagenesis test was performed at 40 uM concentration in Salmonella Typhimurium TA 100", "format": "functional, Salmonella enterica subsp. enterica serovar Typhimurium", "how_it_was_run": "as §2"}},
  "data": [
    {"smiles": "O=C1C(N2CC2)=C(N2CC2)C(=O)c2ncncc21", "values": [
      {"measurement": "MST", "setting": "[1]", "result": 10.4, "unit": "days"},
      {"measurement": "Toxicity Survivors", "setting": "[2]", "result": 10},
      {"measurement": "Revertants/plate", "setting": "[3]", "result": 334},
      {"measurement": "Revertants/plate", "setting": "[4]", "result": 101},
      {"measurement": "Toxicity Survivors", "setting": "[5]", "result": 10},
      {"measurement": "MST", "setting": "[6]", "result": 15.7, "unit": "days"},
      {"measurement": "MST", "setting": "[7]", "result": 18.3, "unit": "days"},
      {"measurement": "Revertants/plate", "setting": "[8]", "result": 94},
      {"measurement": "T/C", "setting": "[9]", "result": 100, "unit": "%"},
      {"measurement": "T/C", "setting": "[10]", "result": 91, "unit": "%"},
      {"measurement": "Toxicity Survivors", "setting": "[11]", "result": 10},
      {"measurement": "Revertants/plate", "setting": "[12]", "result": 87},
      {"measurement": "T/C", "setting": "[13]", "result": 132, "unit": "%"},
      {"measurement": "Toxicity Survivors", "setting": "[14]", "result": 10},
      {"measurement": "T/C", "setting": "[15]", "result": 128, "unit": "%"},
      {"measurement": "Toxicity Survivors", "setting": "[16]", "result": 10},
      {"measurement": "MST", "setting": "[17]", "result": 7.6, "unit": "days"},
      {"measurement": "T/C", "setting": "[18]", "result": 104, "unit": "%"},
      {"measurement": "T/C", "setting": "[19]", "result": 115, "unit": "%"},
      {"measurement": "T/C", "setting": "[20]", "result": 134, "unit": "%"},
      {"measurement": "T/C", "setting": "[21]", "result": 104, "unit": "%"},
      {"measurement": "T/C", "setting": "[22]", "result": 103, "unit": "%"},
      {"measurement": "Toxicity Survivors", "setting": "[23]", "result": 10},
      {"measurement": "MST", "setting": "[24]", "result": 10.4, "unit": "days"},
      {"measurement": "Toxicity Survivors", "setting": "[25]", "result": 10},
      {"measurement": "MST", "setting": "[26]", "result": 9.9, "unit": "days"},
      {"measurement": "MST", "setting": "[27]", "result": 7.6, "unit": "days"},
      {"measurement": "T/C", "setting": "[28]", "result": 118, "unit": "%"},
      {"measurement": "T/C", "setting": "[29]", "result": 109, "unit": "%"},
      {"measurement": "Revertants/plate", "setting": "[30]", "result": 461}
    ]}
  ]
}
